Data reported in ChEMBL document CHEMBL3232832, “Derivatives of dibenzothiophene for positron emission tomography imaging of α7-nicotinic acetylcholine receptors” (J Med Chem, 2013).

How the values were obtained:
Brain [1] = assay: Drug uptake in CD-1 mouse other brain region at 70 uCi, iv administered 10 mins post naltrindole challenge measured after 90 mins; format: ADME, organism-based; settings: in vivo, 1.5 h
Procedure, shortened: (§1)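 Male CD-1 mice (25–30 g). […] Brains removed 90 min later and dissected on ice. Regions weighed and gamma-counted against injectate standards. Result as %ID/g, mean ± SD, n=3; ANOVA versus controls.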

Cortex [2] = assay: Drug uptake in CD-1 mouse cortex at 70 uCi, iv administered 10 mins post naltrindole challenge measured after 90 mins; format: ADME, organism-based; settings: in vivo, 1.5 h
Procedure, shortened: (§2)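 Male CD-1 mice, n=3. Drug at 2 mg/kg s.c. in saline:DMSO 5:1, with vehicle controls. [18F] radiotracer (70 µCi, SA ~14000 mCi/µmol) given i.v. 10 min later. Regions harvested 90 min after tracer, gamma counted, expressed as %ID/g. Compared by single-factor ANOVA.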

Cerebellum [3] = assay: Drug uptake in CD-1 mouse cerebellum at 70 uCi, iv administered 10 mins post ketanserin challenge measured after 90 mins; format: ADME, organism-based; settings: in vivo, 1.5 h; procedure, shortened: as §2
Brain [4] = assay: Drug uptake in CD-1 mouse other brain region at 70 uCi, iv administered 10 mins post ketanserin challenge measured after 90 mins; format: ADME, organism-based; settings: in vivo, 1.5 h; procedure, shortened: as §1
Cortex [5] = assay: Drug uptake in CD-1 mouse cortex at 70 uCi, iv administered 10 mins post ketanserin challenge measured after 90 mins; format: ADME, organism-based; settings: in vivo, 1.5 h; procedure, shortened: as §2
Hippocampus [6] = assay: Drug uptake in CD-1 mouse hippocampus at 70 uCi, iv administered 10 mins post ketanserin challenge measured after 90 mins; format: ADME, organism-based; settings: in vivo, 1.5 h; procedure, shortened: as §2
Cerebellum [7] = assay: Drug uptake in CD-1 mouse cerebellum at 70 uCi, iv administered 10 mins post spiperone challenge measured after 90 mins; format: ADME, organism-based; settings: in vivo, 1.5 h; procedure, shortened: as §2
Cortex [8] = assay: Drug uptake in CD-1 mouse cortex at 70 uCi, iv administered 10 mins post spiperone challenge measured after 90 mins; format: ADME, organism-based; settings: in vivo, 1.5 h; procedure, shortened: as §2
Hippocampus [9] = assay: Drug uptake in CD-1 mouse hippocampus at 70 uCi, iv administered 10 mins post spiperone challenge measured after 90 mins; format: ADME, organism-based; settings: in vivo, 1.5 h; procedure, shortened: as §2
[10] = Drug uptake in CD-1 mouse superior and inferior colliculus at 70 uCi, iv administered 10 mins post spiperone challenge measured after 90 mins; format: ADME, organism-based; settings: in vivo, 1.5 h; procedure, shortened: as §1
Hippocampus [11] = assay: Drug uptake in CD-1 mouse hippocampus at 70 uCi, iv administered 10 mins post SCH23390 challenge measured after 90 mins; format: ADME, organism-based; settings: in vivo, 1.5 h; procedure, shortened: as §2
[12] = Drug uptake in CD-1 mouse superior and inferior colliculus at 70 uCi, iv followed by compound washout by gamma-counting analysis; format: ADME, organism-based; settings: in vivo
Procedure, shortened: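 Male CD-1 mice (25–30 g) given [18F]radioligand i.v. into a lateral tail vein (70 µCi, 8000–12000 mCi/µmol, in 0.2 mL saline). Killed by cervical dislocation at various times, three per time point. Brains dissected on ice; regions weighed and gamma-counted with injectate standards. Result as %ID/g.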

Hippocampus [13] = assay: Drug uptake in CD-1 mouse hippocampus at 70 uCi, iv administered 10 mins post SSR180711 challenge measured after 90 mins; format: ADME, organism-based; settings: in vivo, 1.5 h
[14] = Drug uptake in CD-1 mouse superior and inferior colliculus at 70 uCi, iv administered 10 mins post SSR180711 challenge measured after 90 mins; format: ADME, organism-based; settings: in vivo, 1.5 h
Procedure, shortened: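 Male CD-1 mice given the selective α7 partial agonist as positive control, 2 mg/kg s.c. in saline:DMSO 5:1 (0.1 mL), 10 min before i.v. [18F]tracer (70 µCi, ~14000 mCi/µmol, 0.2 mL). Controls received vehicle. Brain regions dissected at 90 min and gamma-counted. %ID/g, mean ± SD, n=3; ANOVA.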

Cerebellum [15] = assay: Drug uptake in CD-1 mouse cerebellum at 70 uCi, iv after 90 mins in presence of cytisine; format: ADME, organism-based; settings: in vivo, 1.5 h
Procedure, shortened: (§3)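 Male CD-1 mice, n=3. […] [18F] radiotracer (70 µCi, SA ~14000 mCi/µmol) given i.v. 5 min later. Regions harvested at 90 min, gamma counted, expressed as %ID/g.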

Brain [16] = assay: Drug uptake in CD-1 mouse other brain region at 70 uCi, iv after 90 mins in presence of cytisine; format: ADME, organism-based; settings: in vivo, 1.5 h
Hippocampus [17] = assay: Drug uptake in CD-1 mouse hippocampus at 70 uCi, iv after 90 mins in presence of cytisine; format: ADME, organism-based; settings: in vivo, 1.5 h; procedure, shortened: as §3
[18] = Drug uptake in CD-1 mouse superior and inferior colliculus at 70 uCi, iv after 90 mins in presence of cytisine; format: ADME, organism-based; settings: in vivo, 1.5 h
Cerebellum [19] = assay: Drug uptake in CD-1 mouse cerebellum at 0.07 mCi, iv after 90 mins co-administered with 3 mg/kg SSR180711; format: ADME, organism-based; set-up: dose 3 mg/kg, route intravenous; settings: in vivo, 1.5 h
Procedure, shortened: (§4)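 Male CD-1 mice (25–30 g), three per dose. Blocker in saline:ethanol 9:1 pH 5.5, given i.v. with [18F] radiotracer (70 µCi, SA 7900 mCi/µmol). Blocker doses 0, 0.02, 0.2, 1 and 3 mg/kg. Regions dissected 90 min later and gamma counted. Expressed as %ID/g, mean ± SD.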

Striatum = assay: Drug uptake in CD-1 mouse striatum at 0.07 mCi, iv after 90 mins co-administered with SSR180711; format: ADME, organism-based; settings: in vivo, 1.5 h
Procedure, shortened: (§5)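 Male CD-1 mice. [18F]tracer (0.07 mCi, SA 7900 mCi/µmol, 0.2 mL) co-injected i.v. with blocker at 0 (vehicle), 0.02, 0.2, 1 or 3 mg/kg. Blocker dissolved in saline:alcohol 9:1, pH 5.5. Brain regions harvested at 90 min and gamma-counted. %ID/g, mean ± SD, n=3 per dose; ANOVA versus controls.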

Cortex [20] = assay: Drug uptake in CD-1 mouse cortex at 0.07 mCi, iv after 90 mins co-administered with SSR180711; format: ADME, organism-based; settings: in vivo, 1.5 h; procedure, shortened: as §4
Hippocampus [21] = assay: Drug uptake in CD-1 mouse hippocampus at 0.07 mCi, iv after 90 mins co-administered with SSR180711; format: ADME, organism-based; settings: in vivo, 1.5 h; procedure, shortened: as §4
[22] = Drug uptake in CD-1 mouse superior and inferior colliculus at 0.07 mCi, iv after 90 mins co-administered with SSR180711; format: ADME, organism-based; settings: in vivo, 1.5 h; procedure, shortened: as §5
Mus musculus = assay: Toxicity in CD-1 mouse assessed as change in behavioral activity at 0.07 mCi, iv after 90 mins in presence of 3-(1,4-Diazabicyclo[3.2.2]nonan-4-yl)-6-fluorodibenzo[b,d]thiophene 5,5-Dioxide; format: organism-based; settings: in vivo, 1.5 h
Procedure, shortened: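 CD-1 mice observed for behavioral and locomotor changes during self-blockade studies. [18F]tracer (0.07 mCi, i.v.) was co-injected with the non-radioactive ligand at 0.3 or 0.2 mg/kg i.v., dissolved in saline at pH 5.5. Brains were harvested at 90 min.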

Hippocampus [23] = assay: Drug uptake in CD-1 mouse hippocampus at 0.07 mCi, iv after 90 mins relative to drug uptake in CD-1 mouse cerebellum; format: ADME, organism-based; settings: in vivo, 1.5 h
Cerebellum [24] = assay: Drug uptake in CD-1 mouse cerebellum at 0.07 mCi, iv after 90 mins in presence of 3-(1,4-Diazabicyclo[3.2.2]nonan-4-yl)-6-fluorodibenzo[b,d]thiophene 5,5-Dioxide; format: ADME, organism-based; settings: in vivo, 1.5 h
Procedure, shortened: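 Male CD-1 mice, n=3. [18F] radiotracer (70 µCi, 0.2 mL) given i.v. together with unlabeled blocker in saline pH 5.5. Brain regions dissected at 90 min, gamma counted, expressed as %ID/g.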

Cerebellum [25] = assay: Ratio of clearance in CD-1 mouse cerebellum to clearance in CD-1 mouse other brain tissues at 70 uCi, iv followed by compound washout after 90 mins by gamma-counting analysis; format: ADME, organism-based; settings: in vivo, 1.5 h
Procedure, shortened: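 CD-1 mouse baseline biodistribution after i.v. [18F]radioligand (70 µCi, 8000–12000 mCi/µmol, in 0.2 mL saline), three mice per time point to 90 min. Regional gamma-counting gave %ID/g, and each region was expressed as a ratio to cerebellum.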

O=S1(=O)c2cc(N3CCN4CCC3CC4)ccc2-c2cccc([18F])c21
Drug uptake (Brain [1]): Active
Drug uptake (Cortex [2]): Active
Drug uptake (Cerebellum [3]): Active
Drug uptake (Brain [4]): Active
Drug uptake (Cortex [5]): Active
Drug uptake (Hippocampus [6]): Active
Drug uptake (Cerebellum [7]): Active
Drug uptake (Cortex [8]): Active
Drug uptake (Hippocampus [9]): Active
Drug uptake [10]: Active
Drug uptake (Hippocampus [11]): Active
Drug uptake [12]: Active
Drug uptake (Hippocampus [13]): Not Active
Drug uptake [14]: Not Active
Drug uptake (Cerebellum [15]): Not Active
Drug uptake (Brain [16]): Not Active
Drug uptake (Hippocampus [17]): Not Active
Drug uptake [18]: Not Active
Drug uptake (Cerebellum [19]): Not Active
Drug uptake (Striatum): Not Active
Drug uptake (Cortex [20]): Not Active
Drug uptake (Hippocampus [21]): Not Active
Drug uptake [22]: Not Active
Activity (Mus musculus): Non-toxic
Drug uptake (Hippocampus [23]): 94%
Drug uptake (Cerebellum [24]): Active
Ratio (Cerebellum [25]): 10
